Converted amounts (≈) assume the structure as drawn. The source made the active and inactive calls. No cut-off for these calls is given here.
How the values were obtained:
Pseudomonas aeruginosa = assay: Antibacterial activity against Pseudomonas aeruginosa CCM 1961 up to 500 uM incubated for 24 to 48 hrs under dark condition by microdilution broth assay; assay type: functional
Procedure, shortened: (§1)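 Broth microdilution per M07-A07, modified, in Mueller-Hinton broth adjusted to pH 7.4 (±0.2). Inoculum is prepared in sterile water to McFarland 0.5 (1.5 × 10⁸ CFU/mL). Plates are incubated in the dark at 35 °C in humid air. MIC is read after 24 and 48 h as at least 95% growth reduction versus control (IC₉₅).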

[1] = tested on: Trichophyton mentagrophytes; assay: Antifungal activity against Trichophyton mentagrophytes 445 after 72 hrs by microdilution broth assay; assay type: functional; conditions: Trichophyton mentagrophytes, 445, 72 h
Procedure, shortened: (§2)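 Broth microdilution per CLSI M38-A2 in RPMI 1640 with glutamine, buffered to pH 7.0 with MOPS, with DMSO as diluent. Final inoculum is 0.5–5 × 10⁴ CFU/mL. Plates are incubated in the dark at 35 °C in humid air and read visually and/or at 540 nm after 72 and 120 h. MIC is at least 50% growth reduction versus control.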

[2] = tested on: Staphylococcus epidermidis; assay: Antibacterial activity against Staphylococcus epidermidis H 6966/08 incubated for 48 hrs under dark condition by microdilution broth assay; assay type: functional; conditions: H 6966/08, 48 h; procedure, shortened: as §1
[3] = tested on: Staphylococcus epidermidis; assay: Antibacterial activity against Staphylococcus epidermidis H 6966/08 incubated for 24 hrs under dark condition by microdilution broth assay; assay type: functional; conditions: H 6966/08, 24 h; procedure, shortened: as §1
Mycobacterium kansasii [4] = assay: Antimycobacterial activity against Mycobacterium kansasii isolate 235/80 after 21 days by micromethod; assay type: functional; conditions: isolate 235/80, 504 h
Staphylococcus aureus [5] = assay: Antibacterial activity against Staphylococcus aureus CCM 4516/08 incubated for 48 hrs under dark condition by microdilution broth assay; assay type: functional; conditions: CCM 4516/08, 48 h; procedure, shortened: as §1
Pichia kudriavzevii = assay: Antifungal activity against Candida krusei E28 after 24 to 48 hrs hrs by microdilution broth assay; assay type: functional
Procedure, shortened: (§3)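 Broth microdilution per CLSI M27-A3 and M38-A2 in RPMI 1640 with glutamine, buffered to pH 7.0 with MOPS. Compounds are diluted in DMSO. Final inoculum is 5 × 10³ CFU/mL for yeasts and 0.5–5 × 10⁴ CFU/mL for moulds. Plates are incubated in the dark at 35 °C in humid air and read visually and/or at 540 nm after 24 and 48 h. MIC is ≥80% growth reduction (IC₈₀) for yeasts and ≥50% (IC₅₀) for filamentous fungi.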

Mycobacterium avium [6] = assay: Antimycobacterial activity against Mycobacterium avium 330/88 measured after 14 days by micromethod; assay type: functional; conditions: 330/88, 336 h
Klebsiella pneumoniae [7] = assay: Antibacterial activity against ESBL positive Klebsiella pneumoniae J 14368/08 up to 500 uM incubated for 24 to 48 hrs under dark condition by microdilution broth assay; assay type: functional; procedure, shortened: as §1
[8] = tested on: Mycobacterium tuberculosis; assay: Antimycobacterial activity against Mycobacterium tuberculosis H37Rv 331/88 measured after 21 days by micromethod; assay type: functional; conditions: H37Rv 331/88, 504 h
Staphylococcus aureus [9] = assay: Antibacterial activity against Staphylococcus aureus CCM 4516/08 incubated for 24 hrs under dark condition by microdilution broth assay; assay type: functional; conditions: CCM 4516/08, 24 h; procedure, shortened: as §1
[10] = Solubility of the compound in Sula's semisynthetic medium up to 1 mM; assay type: physicochemical
Mycobacterium kansasii [11] = assay: Antimycobacterial activity against Mycobacterium kansasii isolate 6509/96 after 21 days by micromethod; assay type: functional; conditions: isolate 6509/96, 504 h
Trichosporon asahii [12] = assay: Antifungal activity against Trichosporon asahii 1188 after 24 hrs by microdilution broth assay; assay type: functional; conditions: Trichosporon asahii, 1188, 24 h; procedure, shortened: as §3
Mycobacterium kansasii [13] = assay: Antimycobacterial activity against Mycobacterium kansasii isolate 235/80 after 14 days by micromethod; assay type: functional; conditions: isolate 235/80, 336 h
Candida albicans [14] = assay: Antifungal activity against Candida albicans ATCC 44859 after 48 hrs by microdilution broth assay; assay type: functional; conditions: ATCC 44859, 48 h; procedure, shortened: as §3
Candida albicans [15] = assay: Antifungal activity against Candida albicans ATCC 44859 after 24 hrs by microdilution broth assay; assay type: functional; conditions: ATCC 44859, 24 h; procedure, shortened: as §3
Mycobacterium kansasii [16] = assay: Antimycobacterial activity against Mycobacterium kansasii isolate 6509/96 after 7 days by micromethod; assay type: functional; conditions: isolate 6509/96, 168 h
Mycobacterium avium [17] = assay: Antimycobacterial activity against Mycobacterium avium 330/88 measured after 21 days by micromethod; assay type: functional; conditions: 330/88, 504 h
[18] = tested on: Trichophyton mentagrophytes; assay: Antifungal activity against Trichophyton mentagrophytes 445 after 120 hrs by microdilution broth assay; assay type: functional; conditions: Trichophyton mentagrophytes, 445, 120 h; procedure, shortened: as §2
Staphylococcus aureus [19] = assay: Antibacterial activity against methicillin-resistant Staphylococcus aureus H 5996/08 incubated for 48 hrs under dark condition by microdilution broth assay; assay type: functional; conditions: H 5996/08, 48 h
Procedure, shortened: (§4)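 Microdilution broth method modified per M07-A07, in Mueller-Hinton broth adjusted to pH 7.4 (±0.2). Inoculum made in sterile water to 0.5 McFarland (1.5 × 10⁸ CFU/mL). Plates incubated in the dark at 35 °C in a humid atmosphere, with reads at 24 and 48 h. MIC taken as at least 95% growth reduction (IC₉₅) versus control.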

Nakaseomyces glabratus [20] = assay: Antifungal activity against Candida glabrata 20/I after 24 hrs by microdilution broth assay; assay type: functional; procedure, shortened: as §3
Mycobacterium kansasii [21] = assay: Antimycobacterial activity against Mycobacterium kansasii isolate 235/80 after 7 days by micromethod; assay type: functional; conditions: isolate 235/80, 168 h
Enterococcus [22] = assay: Antibacterial activity against Enterococcus sp. J 14365/08 incubated for 48 hrs under dark condition by microdilution broth assay; conditions: J 14365/08, 48 h
Nakaseomyces glabratus [23] = assay: Antifungal activity against Candida glabrata 20/I after 48 hrs by microdilution broth assay; assay type: functional; procedure, shortened: as §3
Trichosporon asahii [24] = assay: Antifungal activity against Trichosporon asahii 1188 after 48 hrs by microdilution broth assay; assay type: functional; conditions: Trichosporon asahii, 1188, 48 h; procedure, shortened: as §3
Mycobacterium kansasii [25] = assay: Antimycobacterial activity against Mycobacterium kansasii isolate 6509/96 after 14 days by micromethod; assay type: functional; conditions: isolate 6509/96, 336 h
Aspergillus fumigatus [26] = assay: Antifungal activity against Aspergillus fumigatus 231 after 24 hrs by microdilution broth assay; assay type: functional; conditions: Aspergillus fumigatus, 231, 24 h; procedure, shortened: as §3
[27] = tested on: Mycobacterium tuberculosis; assay: Antimycobacterial activity against Mycobacterium tuberculosis H37Rv 331/88 measured after 14 days by micromethod; assay type: functional; conditions: H37Rv 331/88, 336 h
Candida tropicalis [28] = assay: Antifungal activity against Candida tropicalis 156 after 24 hrs by microdilution broth assay; assay type: functional; conditions: Candida tropicalis, 156, 24 h; procedure, shortened: as §3
Staphylococcus aureus [29] = assay: Antibacterial activity against methicillin-resistant Staphylococcus aureus H 5996/08 incubated for 24 hrs under dark condition by microdilution broth assay; assay type: functional; conditions: H 5996/08, 24 h; procedure, shortened: as §4
Escherichia coli [30] = assay: Antibacterial activity against Escherichia coli CCM 4517 incubated for 48 hrs under dark condition by microdilution broth assay; assay type: functional; conditions: CCM 4517, 48 h; procedure, shortened: as §1
Klebsiella pneumoniae [31] = assay: Antibacterial activity against Klebsiella pneumoniae D 11750/08 up to 500 uM incubated for 24 to 48 hrs under dark condition by microdilution broth assay; assay type: functional; procedure, shortened: as §1
Escherichia coli [32] = assay: Antibacterial activity against Escherichia coli CCM 4517 incubated for 24 hrs under dark condition by microdilution broth assay; assay type: functional; conditions: CCM 4517, 24 h; procedure, shortened: as §1
Aspergillus fumigatus [33] = assay: Antifungal activity against Aspergillus fumigatus 231 after 48 hrs by microdilution broth assay; assay type: functional; conditions: Aspergillus fumigatus, 231, 48 h; procedure, shortened: as §3
Lichtheimia corymbifera = assay: Antifungal activity against Absidia corymbifera 272 after 24 to 48 hrs hrs by microdilution broth assay; assay type: functional; procedure, shortened: as §3
Candida tropicalis [34] = assay: Antifungal activity against Candida tropicalis 156 after 48 hrs by microdilution broth assay; assay type: functional; conditions: Candida tropicalis, 156, 48 h; procedure, shortened: as §3
Enterococcus [35] = assay: Antibacterial activity against Enterococcus sp. J 14365/08 incubated for 24 hrs under dark condition by microdilution broth assay; conditions: J 14365/08, 24 h

Structure (SMILES): O=C(CN1C(=O)CSC1=S)Oc1ccc([N+](=O)[O-])cc1
- Activity (Pseudomonas aeruginosa): inactive
- MIC50 [1]: 125 µM (≈ 39 µg/mL)
- MIC95 [2]: 500 µM (≈ 156 µg/mL)
- MIC95 [3]: 500 µM (≈ 156 µg/mL)
- MIC (Mycobacterium kansasii [4]): 1000 µM (≈ 312 µg/mL)
- MIC95 (Staphylococcus aureus [5]): 500 µM (≈ 156 µg/mL)
- Activity (Pichia kudriavzevii): inactive
- MIC (Mycobacterium avium [6]): 1000 µM (≈ 312 µg/mL)
- Activity (Klebsiella pneumoniae [7]): inactive
- MIC [8]: 500 µM (≈ 156 µg/mL)
- MIC95 (Staphylococcus aureus [9]): 250 µM (≈ 78.1 µg/mL)
- solubility [10]: Soluble
- MIC (Mycobacterium kansasii [11]): 500 µM (≈ 156 µg/mL)
- MIC80 (Trichosporon asahii [12]): > 500 µM
- MIC (Mycobacterium kansasii [13]): 500 µM (≈ 156 µg/mL)
- MIC80 (Candida albicans [14]): > 500 µM
- MIC80 (Candida albicans [15]): > 500 µM
- MIC (Mycobacterium kansasii [16]): 500 µM (≈ 156 µg/mL)
- MIC (Mycobacterium avium [17]): 1000 µM (≈ 312 µg/mL)
- MIC50 [18]: 250 µM (≈ 78.1 µg/mL)
- MIC95 (Staphylococcus aureus [19]): 500 µM (≈ 156 µg/mL)
- MIC80 (Nakaseomyces glabratus [20]): > 500 µM
- MIC (Mycobacterium kansasii [21]): 500 µM (≈ 156 µg/mL)
- MIC95 (Enterococcus [22]): 500 µM (≈ 156 µg/mL)
- MIC80 (Nakaseomyces glabratus [23]): > 500 µM
- MIC80 (Trichosporon asahii [24]): > 500 µM
- MIC (Mycobacterium kansasii [25]): 500 µM (≈ 156 µg/mL)
- MIC50 (Aspergillus fumigatus [26]): 500 µM (≈ 156 µg/mL)
- MIC [27]: 500 µM (≈ 156 µg/mL)
- MIC80 (Candida tropicalis [28]): > 500 µM
- MIC95 (Staphylococcus aureus [29]): 500 µM (≈ 156 µg/mL)
- MIC95 (Escherichia coli [30]): > 500 µM
- Activity (Klebsiella pneumoniae [31]): inactive
- MIC95 (Escherichia coli [32]): > 500 µM
- MIC50 (Aspergillus fumigatus [33]): > 500 µM
- Activity (Lichtheimia corymbifera): inactive
- MIC80 (Candida tropicalis [34]): > 500 µM
- MIC95 (Enterococcus [35]): 500 µM (≈ 156 µg/mL)
